One may read the pIC50 as the IC50 on a negative log10 scale, so that one unit is a factor of ten.

A value given as a limit tells only on which side of the number the result lay.

These results are taken from ChEMBL document CHEMBL5523688, “Selective targeting of human TET1 by cyclic peptide inhibitors: Insights from biochemical profiling” (Bioorg Med Chem, 2024).

The target in assay [1] is Methylcytosine dioxygenase TET1 (Homo sapiens, UniProt Q8NFU7). The experiment in a line: Inhibition of N-terminal 3xFlag-tagged recombinant human TET1 catalytic domain (E1418 to V2136 residues) expressed in baculovirus infected Sf9 cells using 5-methylcytosine as substrate preincubated for 10 mins followed by substrate and DNA-cofactor addition measured after 30 mins by Alphascreen assay. To be noted: read-out: pIC50 (converted). The method in brief: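 TET1 catalytic domain (E1418–V2136, Sf9 baculovirus) at 2 nM was preincubated 10 min with inhibitor (1% DMSO) in HEPES 50 mM pH 7.3, 150 mM NaCl, 0.1% BSA, 0.01% Tween-20. Reaction was started with ascorbate 200 µM, Fe(II) 20 µM, 2OG 20 µM and 5mC ssDNA 10 nM, run 30 min, then EDTA-quenched. Anti-5hmC antibody with AlphaScreen beads, 45–60 min, luminescence read. Three independent replicates.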

Assay [2] has as its target T1, Methylcytosine dioxygenase TET2 (Homo sapiens, UniProt Q6N021). The experiment in a line: Inhibition of N-terminal His-tagged recombinant human TET2 catalytic domain LCIdel mutant (D1129 to G1936 residues with Y1481 to N1843 replaced by 3 x GGGGS linker) expressed in Escherichia coli BL21 (DE3) using 5-methylcytosine as substrate preincubated for 10 mins followed by substrate and DNA-cofactor addition measured after 10 mins by Alphascreen assay.

The target in assay [3] is T1, Methylcytosine dioxygenase TET2. The experiment in a line: Inhibition of N-terminal His-tagged recombinant human TET2 catalytic domain LCIdel mutant (D1129 to G1936 residues with Y1481 to N1843 replaced by 3 x GGGGS linker) expressed in Escherichia coli BL21 (DE3) using 5-methylcytosine as substrate preincubated for 10 mins followed by substrate and DNA-cofactor addition measured after 12 mins by SPE-MS analysis.

The target in assay [4] is Methylcytosine dioxygenase TET3 (Homo sapiens, UniProt O43151). The experiment in a line: Inhibition of recombinant human TET3 catalytic domain (E824 to I1795 residues) expressed in baculovirus infected Sf9 cells using 5-methylcytosine as substrate preincubated for 10 mins followed by substrate and DNA-cofactor addition measured after 10 mins by Alphascreen assay. To be noted: read-out: pIC50 (converted). In general terms: In Alpha technology, singlet oxygen from a donor bead excites a nearby acceptor bead.

Assay [5] concerns the target Methylcytosine dioxygenase TET1 (Mus musculus, UniProt Q3URK3). The experiment in a line: Inhibition of recombinant mouse TET1 catalytic domain (E1367 to V2039 residues) expressed in baculovirus expression system using 5-methylcytosine as substrate preincubated for 10 mins followed by substrate and DNA-cofactor addition measured after 9 mins by Alphascreen assay. The gist of the method: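 Murine Tet1 catalytic domain (E1367–V2039, High Five baculovirus) at 2 nM was preincubated 10 min with inhibitor (1% DMSO) in HEPES 50 mM pH 7.3, NaCl 150 mM, BSA 0.1%, Tween-20 0.01%. Ascorbate 200 µM, Fe(II) 20 µM, 2OG 20 µM and 5mC ssDNA 10 nM were added; reaction ran 9 min, then EDTA-quenched. AlphaScreen anti-5hmC detection by luminescence.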

The subject of assay [6] is Methylcytosine dioxygenase TET2 (Homo sapiens), Q6N021 [UNDEFINED MUTATION]. Conditions: time 20.0 min.

Chain of Methylcytosine dioxygenase TET3 (O43151 whole entry, the tested form may be a part): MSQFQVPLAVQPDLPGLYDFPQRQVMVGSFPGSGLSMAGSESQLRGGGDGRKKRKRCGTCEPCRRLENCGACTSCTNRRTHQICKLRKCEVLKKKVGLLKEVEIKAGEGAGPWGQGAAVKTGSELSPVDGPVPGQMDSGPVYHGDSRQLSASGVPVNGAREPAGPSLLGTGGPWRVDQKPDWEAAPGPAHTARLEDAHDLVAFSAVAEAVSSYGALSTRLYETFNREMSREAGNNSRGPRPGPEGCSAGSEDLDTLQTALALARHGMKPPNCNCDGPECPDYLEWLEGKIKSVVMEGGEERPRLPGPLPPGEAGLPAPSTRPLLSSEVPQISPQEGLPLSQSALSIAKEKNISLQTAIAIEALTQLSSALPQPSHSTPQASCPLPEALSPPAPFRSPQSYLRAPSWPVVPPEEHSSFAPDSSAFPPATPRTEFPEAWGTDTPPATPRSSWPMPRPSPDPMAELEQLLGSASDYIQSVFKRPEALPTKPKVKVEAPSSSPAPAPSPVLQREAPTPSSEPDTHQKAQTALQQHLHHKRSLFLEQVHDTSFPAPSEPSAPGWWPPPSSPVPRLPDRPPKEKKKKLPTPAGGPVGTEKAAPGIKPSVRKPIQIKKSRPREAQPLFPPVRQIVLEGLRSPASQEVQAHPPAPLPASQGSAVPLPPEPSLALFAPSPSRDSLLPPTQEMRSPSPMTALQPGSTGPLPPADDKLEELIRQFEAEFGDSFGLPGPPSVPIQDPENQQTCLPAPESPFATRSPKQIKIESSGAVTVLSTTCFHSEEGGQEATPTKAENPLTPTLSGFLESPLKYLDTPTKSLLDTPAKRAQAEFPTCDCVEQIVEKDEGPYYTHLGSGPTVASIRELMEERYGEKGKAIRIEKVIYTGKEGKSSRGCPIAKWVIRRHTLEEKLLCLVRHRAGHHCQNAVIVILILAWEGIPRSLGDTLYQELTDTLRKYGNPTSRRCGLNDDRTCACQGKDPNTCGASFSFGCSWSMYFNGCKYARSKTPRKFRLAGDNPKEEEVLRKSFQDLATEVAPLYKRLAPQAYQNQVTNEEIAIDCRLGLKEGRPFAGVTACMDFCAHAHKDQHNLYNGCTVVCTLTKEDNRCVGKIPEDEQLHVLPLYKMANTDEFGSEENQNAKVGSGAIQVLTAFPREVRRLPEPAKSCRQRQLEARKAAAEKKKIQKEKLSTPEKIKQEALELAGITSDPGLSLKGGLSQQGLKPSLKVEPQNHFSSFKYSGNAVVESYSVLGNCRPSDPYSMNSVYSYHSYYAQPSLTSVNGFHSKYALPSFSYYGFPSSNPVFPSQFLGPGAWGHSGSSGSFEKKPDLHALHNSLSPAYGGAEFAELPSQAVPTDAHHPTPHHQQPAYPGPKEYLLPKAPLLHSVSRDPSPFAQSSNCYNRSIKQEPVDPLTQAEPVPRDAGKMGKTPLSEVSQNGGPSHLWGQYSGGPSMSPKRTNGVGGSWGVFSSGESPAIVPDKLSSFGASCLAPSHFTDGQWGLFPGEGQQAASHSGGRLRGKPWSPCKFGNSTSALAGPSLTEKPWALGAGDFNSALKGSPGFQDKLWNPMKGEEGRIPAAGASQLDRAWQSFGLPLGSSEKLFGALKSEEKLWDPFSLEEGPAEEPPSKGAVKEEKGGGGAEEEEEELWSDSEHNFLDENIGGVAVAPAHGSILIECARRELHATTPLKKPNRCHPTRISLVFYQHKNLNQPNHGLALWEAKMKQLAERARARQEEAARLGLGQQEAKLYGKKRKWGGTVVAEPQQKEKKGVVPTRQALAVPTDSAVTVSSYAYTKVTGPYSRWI
Chain of Methylcytosine dioxygenase TET1 (Mus musculus, UniProt Q3URK3) (Q3URK3 whole entry, the tested form may be a part): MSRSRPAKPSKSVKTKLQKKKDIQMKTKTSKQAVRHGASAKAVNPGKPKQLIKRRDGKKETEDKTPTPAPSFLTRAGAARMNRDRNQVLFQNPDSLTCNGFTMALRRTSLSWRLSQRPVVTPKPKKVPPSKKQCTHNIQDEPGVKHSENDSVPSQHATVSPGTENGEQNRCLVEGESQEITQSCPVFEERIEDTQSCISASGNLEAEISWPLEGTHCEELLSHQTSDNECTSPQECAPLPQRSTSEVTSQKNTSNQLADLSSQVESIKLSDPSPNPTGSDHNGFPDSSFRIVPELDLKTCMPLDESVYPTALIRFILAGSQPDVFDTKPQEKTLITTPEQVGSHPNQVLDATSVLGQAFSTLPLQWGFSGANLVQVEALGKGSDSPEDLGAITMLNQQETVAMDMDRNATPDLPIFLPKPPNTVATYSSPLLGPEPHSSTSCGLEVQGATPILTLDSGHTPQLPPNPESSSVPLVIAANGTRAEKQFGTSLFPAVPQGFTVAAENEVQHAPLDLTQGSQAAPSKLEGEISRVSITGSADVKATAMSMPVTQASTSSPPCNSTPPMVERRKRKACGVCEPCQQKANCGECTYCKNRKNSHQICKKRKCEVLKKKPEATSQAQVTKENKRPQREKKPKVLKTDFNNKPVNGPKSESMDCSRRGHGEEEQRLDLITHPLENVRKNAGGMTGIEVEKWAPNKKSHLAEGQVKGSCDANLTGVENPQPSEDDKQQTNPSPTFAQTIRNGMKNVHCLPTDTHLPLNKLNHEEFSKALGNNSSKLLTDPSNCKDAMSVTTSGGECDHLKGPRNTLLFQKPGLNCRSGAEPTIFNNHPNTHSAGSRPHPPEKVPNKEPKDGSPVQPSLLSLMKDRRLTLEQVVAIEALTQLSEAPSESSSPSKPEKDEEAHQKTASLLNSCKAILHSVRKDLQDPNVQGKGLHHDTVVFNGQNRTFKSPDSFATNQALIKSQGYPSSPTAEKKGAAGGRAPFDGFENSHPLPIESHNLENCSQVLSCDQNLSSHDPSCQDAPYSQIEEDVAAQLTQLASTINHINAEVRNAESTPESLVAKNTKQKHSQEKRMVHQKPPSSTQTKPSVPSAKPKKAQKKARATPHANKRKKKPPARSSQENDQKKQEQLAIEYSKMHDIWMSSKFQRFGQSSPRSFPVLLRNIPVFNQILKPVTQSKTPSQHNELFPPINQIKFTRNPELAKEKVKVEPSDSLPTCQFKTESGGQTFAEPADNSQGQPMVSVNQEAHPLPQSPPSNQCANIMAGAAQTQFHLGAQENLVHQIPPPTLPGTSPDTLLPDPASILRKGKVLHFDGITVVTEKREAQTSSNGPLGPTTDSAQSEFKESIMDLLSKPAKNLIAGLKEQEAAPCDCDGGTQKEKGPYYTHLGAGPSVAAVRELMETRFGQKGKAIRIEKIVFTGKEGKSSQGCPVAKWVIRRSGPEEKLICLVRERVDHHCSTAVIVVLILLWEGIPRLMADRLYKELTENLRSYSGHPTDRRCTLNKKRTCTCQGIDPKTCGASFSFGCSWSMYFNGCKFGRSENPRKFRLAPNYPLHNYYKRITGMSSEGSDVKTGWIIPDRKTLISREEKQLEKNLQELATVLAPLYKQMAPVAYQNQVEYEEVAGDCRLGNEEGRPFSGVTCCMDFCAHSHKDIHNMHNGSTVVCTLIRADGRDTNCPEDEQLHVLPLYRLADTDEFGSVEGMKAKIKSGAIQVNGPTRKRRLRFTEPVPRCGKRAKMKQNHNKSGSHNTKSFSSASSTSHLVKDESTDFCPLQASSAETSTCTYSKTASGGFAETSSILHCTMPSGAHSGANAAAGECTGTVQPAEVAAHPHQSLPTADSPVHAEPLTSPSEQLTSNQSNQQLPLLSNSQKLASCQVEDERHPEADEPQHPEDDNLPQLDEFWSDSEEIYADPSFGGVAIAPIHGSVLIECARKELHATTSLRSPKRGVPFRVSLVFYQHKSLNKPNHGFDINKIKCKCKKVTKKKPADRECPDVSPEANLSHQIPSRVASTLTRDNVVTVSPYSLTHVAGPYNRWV

Turning to `CC[C@H](C)[C@@H]1NC(=O)[C@H](Cc2ccccc2)NC(=O)[C@H](Cc2ccc(O)cc2)NC(=O)[C@H](CC(C)C)NC(=O)[C@H](CCCNC(=N)N)NC(=O)[C@H](C)NC(=O)[C@H](Cc2c[nH]c3ccccc23)NC(=O)[C@H](Cc2c[nH]c3ccccc23)NC(=O)[C@@H]2CCCN2C(=O)[C@H](C(C)C)NC(=O)[C@H](Cc2ccc(O)cc2)NC(=O)[C@@H](Cc2ccccc2)NC(=O)[C@H](CCCCN)NC(=O)[C@@H](Cc2ccc(O)cc2)NC(=O)CSC[C@H](C(N)=O)NC(=O)CNC1=O`, the IC50 in assay [1] was 240 nM; in assay [4] it was 1020 nM; in assay [5], 1100 nM. The pIC50 in assay [2] was 5.95; in assay [3], 5.52. The deltapIC50 in assay [6] is -0.43.

With `CC[C@H](C)[C@@H]1NC(=O)[C@H](CCC(N)=O)NC(=O)[C@H](Cc2c[nH]cn2)NC(=O)[C@H](Cc2ccc(O)cc2)NC(=O)[C@H]([C@@H](C)O)NC(=O)[C@H](CCCCN)NC(=O)[C@H](C(C)C)NC(=O)[C@H](CCCNC(=N)N)NC(=O)[C@H](Cc2ccc(O)cc2)NC(=O)[C@@H](Cc2ccc(O)cc2)NC(=O)CSC[C@@H](C(N)=O)NC(=O)[C@H](CO)NC(=O)[C@H](C(C)C)NC(=O)[C@H](Cc2ccc(O)cc2)NC(=O)[C@H](C(C)C)NC(=O)[C@H](Cc2ccc(O)cc2)NC(=O)[C@H]([C@@H](C)O)NC1=O`, the IC50 in assay [1] is 776 nM; in assay [4] it was 501 nM; in assay [5], 1350 nM. Besides, the negative logarithm of the IC50 (pIC50) in assay [2] turned out to be 5.89; in assay [3], 5.55. Besides, the deltapIC50 in assay [6] is -0.34.

For `CC[C@H](C)[C@@H]1NC(=O)[C@H](Cc2ccc(O)cc2)NC(=O)[C@H](Cc2ccc(O)cc2)NC(=O)[C@H](C(C)C)NC(=O)[C@@H](Cc2ccc(O)cc2)NC(=O)CSC[C@@H](C(N)=O)NC(=O)[C@H]([C@@H](C)O)NC(=O)[C@H](CCC(=O)O)NC(=O)[C@H](Cc2ccccc2)NC(=O)[C@H](C(C)C)NC(=O)[C@H](C)NC(=O)[C@H](CCCNC(=N)N)NC(=O)[C@H](CS)NC(=O)[C@H](Cc2c[nH]c3ccccc23)NC(=O)[C@H](Cc2c[nH]c3ccccc23)NC(=O)[C@@H]2CCCN2C1=O`, the IC50 in assay [1] is 44700 nM; in assay [4], 31600 nM; in assay [5] it was 38900 nM. Also, the values for the pIC50 in assay [2] and in assay [3] were below 4 and 5.44, respectively. Besides, the deltapIC50 in assay [6] was above 1.44.

For the compound `CC[C@H](C)[C@@H]1NC(=O)[C@H](CCCNC(=N)N)NC(=O)[C@@H](Cc2ccc(O)cc2)NC(=O)CSC[C@@H](C(N)=O)NC(=O)[C@H](Cc2ccc(O)cc2)NC(=O)[C@H](C(C)C)NC(=O)[C@H](CC(N)=O)NC(=O)[C@H](Cc2c[nH]c3ccccc23)NC(=O)[C@H](Cc2c[nH]c3ccccc23)NC(=O)[C@H]([C@@H](C)O)NC(=O)[C@H](Cc2ccc(O)cc2)NC(=O)[C@H](Cc2ccccc2)NC(=O)[C@H](CC(C)C)NC(=O)[C@H](Cc2ccc(O)cc2)NC1=O`, the values for the IC50 in assay [1], in assay [4] and in assay [5] were 1150 nM, 2400 nM and 3390 nM, respectively. Besides, the negative logarithm of the IC50 (pIC50) in assay [2] was found to be 5.59; in assay [3] it was 5.61. This compound yielded a deltapIC50 in assay [6] of 0.02.
